Reference: ChEMBL document CHEMBL3875213, “Quinolines: Microwave-assisted synthesis and their antifungal, anticancer and radical scavenger properties” (Bioorg Med Chem, 2017)
≈ marks a conversion by molar mass, not a printed value. Calls of active or inactive are those of the source. No cut-off for these calls is given here.

Assays:
[1] = system: Candida albicans; assay: Growth inhibition of Candida albicans ATCC 10231 at 3.9 ug/ml incubated for 48 hrs under dark condition by broth microdilution assay relative to amphotericin B; format: functional; conditions: ATCC 10231, 48 h, read-out: GI
How it was run: (§1)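 Yeast broth microdilution (CLSI M27-A3), RPMI-1640, inoculum 1-5 x 10^3 CFU/mL, DMSO ≤1%, 48 h at 30 °C in a moist, dark chamber. […]. Triplicate; amphotericin B as positive control.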

[2] = system: Candida albicans; assay: Growth inhibition of Candida albicans ATCC 10231 at 250 ug/ml incubated for 48 hrs under dark condition by broth microdilution assay relative to amphotericin B; format: functional; conditions: ATCC 10231, 48 h, read-out: GI; how it was run: as §1
[3] = system: Candida albicans; assay: Growth inhibition of Candida albicans ATCC 10231 at 62.5 ug/ml incubated for 48 hrs under dark condition by broth microdilution assay relative to amphotericin B; format: functional; conditions: ATCC 10231, 48 h, read-out: GI; how it was run: as §1
[4] = system: Candida albicans; assay: Growth inhibition of Candida albicans ATCC 10231 at 31.25 ug/ml incubated for 48 hrs under dark condition by broth microdilution assay relative to amphotericin B; format: functional; conditions: ATCC 10231, 48 h, read-out: GI; how it was run: as §1
[5] = system: Candida albicans; assay: Growth inhibition of Candida albicans ATCC 10231 at 125 ug/ml incubated for 48 hrs under dark condition by broth microdilution assay relative to amphotericin B; format: functional; conditions: ATCC 10231, 48 h, read-out: GI; how it was run: as §1
[6] = Antioxidant activity assessed as fluorescent light-induced superoxide anion scavenging activity at 160 uM incubated for 10 mins by nitroblue tetrazolium dye based assay; format: functional
How it was run: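 Superoxide generated photochemically in 50 mM phosphate buffer pH 7.8 with 13 mM L-methionine, 75 µM nitroblue tetrazolium, 100 µM EDTA and 2 µM riboflavin. Compound at 160 µM. 10 min at 25 °C under fluorescent light; dark controls. Read at 575 nm. Resveratrol as positive control; three independent experiments in triplicate.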

[7] = system: Candida albicans; assay: Antifungal activity against Candida albicans ATCC 10231 incubated for 48 hrs under dark condition by broth microdilution assay; format: functional; conditions: ATCC 10231, 48 h
How it was run: (§2)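 Broth microdilution per CLSI M27-A3 in RPMI-1640. Inocula adjusted to 1-5 x 10^3 CFU/mL. Stocks in DMSO (≤1%), final 3.9-250.0 µg/mL. Incubated 48 h at 30 °C in a moist, dark chamber, read at OD 405. % inhibition computed from growth and sterility control wells, run in triplicate. MIC80/MIC50 taken from four-parameter logistic concentration-response curves; amphotericin B as positive control.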

[8] = system: Candida albicans; assay: Growth inhibition of Candida albicans ATCC 10231 at 7.81 ug/ml incubated for 48 hrs under dark condition by broth microdilution assay relative to amphotericin B; format: functional; conditions: ATCC 10231, 48 h, read-out: GI; how it was run: as §1
[9] = Antifungal activity against Cryptococcus neoformans ATCC 32264 incubated for 48 hrs under dark condition by broth microdilution assay; format: functional; how it was run: as §2
[10] = system: Candida albicans; assay: Growth inhibition of Candida albicans ATCC 10231 at 15.62 ug/ml incubated for 48 hrs under dark condition by broth microdilution assay relative to amphotericin B; format: functional; conditions: ATCC 10231, 48 h, read-out: GI; how it was run: as §1
[11] = Antiproliferative activity against human Hep2C cells after 24 hrs by MTT assay; format: functional, cell-based
How it was run: (§3)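 Cells grown in medium with 10% foetal bovine serum and 1% L-glutamine at 37 °C, 5% CO2, seeded at 1 x 10^5 cells/well. Exposed to compound at 1.0-1,000 µg/mL for 24 h. MTT added, absorbance read at 540 nm 3 h later. IC50 obtained by non-linear regression of viability data.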

[12] = Antiproliferative activity against human NCI-H226 cells harboring TP53 mutant after 24 hrs by MTT assay; format: functional, cell-based; conditions: NCI-H226, 24 h; how it was run: as §3
[13] = system: NCI-H226; assay: Selectivity index, ratio of IC50 for human CCD-19Lu cells to IC50 for human NCI-H226 cells; format: functional
How it was run: (§4)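 Selectivity index equals IC50 in non-tumour CCD 19-Lu lung fibroblasts divided by IC50 in the tumour line. Both IC50s come from the 24 h MTT assay (read at 540 nm) over 1.0-1,000 µg/mL.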

[14] = Antiproliferative activity against human CCD-19Lu cells after 24 hrs by MTT assay; format: cell-based; how it was run: as §3
[15] = Selectivity index, ratio of IC50 for human CCD-19Lu cells to IC50 for human Hep2C cells; format: functional; how it was run: as §4
[16] = Antioxidant activity assessed as DPPH radical scavenging activity at 160 uM incubated for 30 mins under dark condition; format: functional
How it was run: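 Compound at 160 µM incubated with 100 µM DPPH in ethanolic medium, stirred in the dark for 30 min, read at 517 nm. Resveratrol as positive control. Three independent experiments, each in triplicate.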

[17] = Antioxidant activity assessed as DPPH radical scavenging activity incubated for 30 mins under dark condition; format: functional
How it was run: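 DPPH (100 µM) in ethanolic medium, stirred 30 min in the dark, absorbance at 517 nm. Compound varied from 0 to 160 µg/mL to find the concentration scavenging 50% of radicals. Three independent experiments, each in triplicate.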

[18] = Antioxidant activity assessed as fluorescent light-induced superoxide anion scavenging activity incubated for 10 mins by nitroblue tetrazolium dye based assay; format: functional
How it was run: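 Riboflavin/light superoxide system: 50 mM phosphate pH 7.8, 13 mM L-methionine, 75 µM NBT, 100 µM EDTA, 2 µM riboflavin, compound 0-200 µg/mL. Fluorescent light for 10 min at 25 °C, dark controls, scavenging measured at 575 nm. Resveratrol as reference.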

Structure (SMILES)	inhibition of growth at 3.9 µg/mL [1] [%]	inhibition of growth at 250 µg/mL [2] [%]	inhibition of growth at 62.5 µg/mL [3] [%]	inhibition of growth at 31.25 µg/mL [4] [%]	inhibition of growth at 125 µg/mL [5] [%]	Activity [6]	MIC50 [7] [mg/L]	MIC80 [7] [mg/L]	inhibition of growth at 7.81 µg/mL [8] [%]	MIC50 [9] [mg/L]	MIC80 [9] [mg/L]	inhibition of growth at 15.62 µg/mL [10] [%]	IC50 [11] [µM]	IC50 [12] [µM]	Ratio IC50 [13]	IC50 [14] [µM]	Ratio IC50 [15]	Activity [16] [%]	SC50 [17] [µM]	SC50 [18] [µM]
N#Cc1ccc(-c2cc(-c3ccccc3)c3cc(Br)ccc3n2)cc1	0	5.75	2.54	2.44	4.86	Active	> 250	> 250	0	> 250	> 250	0	98.8							
c1ccc(-c2cc(-c3ccccc3)c3c4c(ccc3n2)OCO4)cc1	0	24.2	8.77	5.74	13.5	Active	> 250	> 250	0	31.2 (≈ 95.9 µM)	250 (≈ 768 µM)	3.62	951	40	8	354	0			
O=[N+]([O-])c1ccc2c(-c3ccccc3)cc(-c3ccccc3)nc2c1	3.42	54.8	19.8	10.6	38.5		250 (≈ 766 µM)	> 250	4.97	125 (≈ 383 µM)	> 250	7.07		559						
O=[N+]([O-])c1cccc(-c2cc(-c3ccccc3)c3cc(Br)ccc3n2)c1	0	9.14	4.99	4.86	5.11		> 250	> 250	0	> 250	> 250	3.43		8.5				35 to 40		
N#Cc1ccc2nc(-c3ccccc3)cc(-c3ccccc3)c2c1	0	69.9	19.7	12.7	39	Active	250 (≈ 816 µM)	> 250	8.25	125 (≈ 408 µM)	250 (≈ 816 µM)	9.26						70 to 85	19.5	220
Oc1ccc2nc(-c3ccccc3)cc(-c3ccccc3)c2c1	0	12.2	0	0	3.51	Active	250 (≈ 841 µM)	> 250	0	125 (≈ 420 µM)	250 (≈ 841 µM)	0						70 to 85	> 250	> 250
Brc1ccc2nc(C3CCCCC3)cc(-c3ccccc3)c2c1	0	37.2	3.29	1.49	11.3	Active	250 (≈ 682 µM)	> 250	0	250 (≈ 682 µM)	> 250	0		91	5	490		45 to 55	118	> 250
O=[N+]([O-])c1ccc2nc(-c3ccccc3)cc(-c3ccccc3)c2c1	0	36.1	5.93	1.57	15.4	Active	> 250	> 250	0	125 (≈ 383 µM)	250 (≈ 766 µM)	0						45 to 55	104	> 250
Oc1ccc(-c2cc(-c3ccccc3)c3cc(Br)ccc3n2)cc1	2.41	45.8	9.63	6.17	21.2	Active	62.5 (≈ 166 µM)	125 (≈ 332 µM)	3.56	62.5 (≈ 166 µM)	250 (≈ 664 µM)	4.5	105	8	13	104	0			
